Sampled rows, rich in hits. Any-hit rate of the full collection: about 2.9%.
Efflux pump mplx – inhibitors of Candida antifungal efflux pumps expressed in yeast. S. cerevisiae Candida pump triplex, Nile Red efflux. inhibition, % at 10 µM. hit rate 0.44% among 330,000;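 active = plate passing quality check with inhibition over a set limit, or well fluorescence over plate mean plus 4 SD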;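 note: Nile Red retained in pooled yeast measured as flow cytometry median fluorescence; 0% = buffer negative control and 100% = Enniatin B positive control; higher means more Nile Red kept so more efflux inhibition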
MC4R barr agon – human MC4R agonism via beta-arrestin | U2OS MC4R beta-arrestin complementation, luminescence; percent of melanotan II response, DMSO zero | activation, % at 8.9 µM | P32245 | hit rate 0.98% among 360,000;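 active = activation above a per-plate cutoff, the mean activation of sample wells on that plate plus 3 SD, cut at about 8% in these data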
H9c2 TAG inh – reduces triacylglycerol accumulation in H9c2 cells | inhibition, % at 12.5 µM | Nile Red lipid (TAG) fluorescence; cells loaded with 200 µM oleic acid | hit rate 0.66% among 230,000;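 active = pattern-corrected inhibition of lipid staining of at least 50% with the nuclear-stain viability signal not falling by more than 50%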;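 note: 0% = DMSO wells and 100% = triacsin C control wells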
GalR3 antagonist – antagonists of human GalR3; HEK293 GalR3-CNG cAMP membrane potential fluorescence; galR3 body fused to GalR1 C-terminus; O60755; inhibition, % at 3 µM; hit rate 0.44% among 360,000;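 active = inhibition above the screen-wide average plus 3 SD, cut at about 13% in these data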;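 note: forskolin and galanin both at EC90 stimulate the cells; cAMP rise reported by CNG channel membrane potential dye signal; 0% = forskolin plus galanin with DMSO and 100% = forskolin alone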
MC4R antag cAMP – human MC4R antagonism in cAMP assay | hit rate 0.48% among 360,000 | inhibition, % at 6.5 µM | P32245 | MC4R-expressing cells, MTII-stimulated cAMP, LANCE TR-FRET;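 active = inhibition above its plate's cutoff, the mean of tested wells on that plate plus 3 SD, cut at about 29% in these data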;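 note: 0% = Melanotan II alone and 100% = Melanotan II plus saturating MCL0020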
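System: U2OS cells stably expressing human melanocortin 4 receptor (MC4R). Reagent: Melanotan II challenge after compound preincubation. Doses: 6.5 µM. Times: 30-min compound, 1-h challenge, 1-h detection, room temperature. Measured by: TR-FRET with Eu-cAMP and labeled anti-cAMP, 671 nm. Replicates: singlicate.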
Calb FLC – affects C. albicans growth with fluconazole | C. albicans CaCi-2 (fluconazole-resistant clinical isolate) + fluconazole, Alamar Blue growth, 48 h | growth inhibition, % (concentration not given with the values) | hit rate 0.57% among 300,000;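 active = growth inhibition above about 58% in most replicates, limit read from the data, passing the limit was not always enough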;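 note: all wells also contain fluconazole at 8 µg/ml as a sub-toxic cotreatment; 0% = median of DMSO wells and 100% = median of geldanamycin control wells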
MC4R barr conf – human MC4R beta-arrestin agonism confirmation | U2OS MC4R beta-arrestin recruitment, luminescence; scaled DMSO 0%, Melanotan II 100% | hit rate 31% among 2,400 | shares compounds with MC4R barr agon | activation, % at 8.9 µM;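 active = mean activation across replicates above the hit cutoff set in the earlier primary screen, cut at about 8% in these data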
MOR DOR agonist – OPRM1-OPRD1 heterodimer agonism counter-screen; shares compounds with MC4R barr agon; U2OS PathHunter beta-arrestin, beta-gal luminescence; percent of deltorphin B response, DMSO zero; activation, % at 9.2 µM; hit rate 5.8% among 2,400; AID 602194;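 active = mean activation across replicates exceeds the hit threshold derived in the earlier primary screen, cut at about 18% in these data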;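 note: 100% = deltorphin B at 0.9 µM final and 0% = DMSO alone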
Target sequence (P35372 whole entry, looked up): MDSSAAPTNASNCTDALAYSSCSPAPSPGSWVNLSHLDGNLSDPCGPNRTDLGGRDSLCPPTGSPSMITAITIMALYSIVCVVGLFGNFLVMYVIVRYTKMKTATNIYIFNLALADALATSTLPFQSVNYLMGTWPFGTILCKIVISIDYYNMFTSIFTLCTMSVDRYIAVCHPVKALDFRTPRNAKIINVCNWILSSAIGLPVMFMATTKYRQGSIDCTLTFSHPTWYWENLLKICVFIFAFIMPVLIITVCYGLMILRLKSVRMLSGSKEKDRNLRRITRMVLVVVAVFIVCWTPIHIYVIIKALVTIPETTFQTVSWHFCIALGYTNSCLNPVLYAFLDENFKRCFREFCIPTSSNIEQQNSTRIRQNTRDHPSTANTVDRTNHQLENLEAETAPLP
Target sequence (P41143 whole entry, looked up): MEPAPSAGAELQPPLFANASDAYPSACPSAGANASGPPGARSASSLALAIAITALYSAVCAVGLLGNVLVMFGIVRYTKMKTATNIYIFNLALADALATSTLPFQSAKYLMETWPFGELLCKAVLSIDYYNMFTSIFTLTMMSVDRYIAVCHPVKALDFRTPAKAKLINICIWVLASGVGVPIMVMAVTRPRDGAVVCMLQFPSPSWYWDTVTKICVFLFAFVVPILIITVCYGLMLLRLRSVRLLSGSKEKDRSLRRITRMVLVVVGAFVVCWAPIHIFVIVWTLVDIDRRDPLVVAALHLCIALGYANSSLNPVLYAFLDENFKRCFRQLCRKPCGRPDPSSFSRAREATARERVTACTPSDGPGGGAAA
* marks the source's active call; other numbers are inactive results.

What do the screens show for `O=C(COc1ccc(Br)cc1)NNC(=O)Cc1ccc(S(=O)(=O)N2CCOCC2)s1`?
MC4R barr agon: 1; H9c2 TAG inh: 8; GalR3 antagonist: -3; MC4R antag cAMP: 7

How did Cc1cccc(CN2CCN(C3CN(Cc4cn(Cc5ccccc5C(F)(F)F)nn4)S(=O)(=O)C3)CC2)c1 (stereo not given) do in these assays?
GalR3 antagonist: -9

How did Cc1cccc(N2CCN(C3=NC(=O)/C(=C\c4cn[nH]c4-c4ccccc4)S3)CC2)c1 do in these assays?
Efflux pump mplx: 0; MC4R barr agon: 16*; GalR3 antagonist: 0; MC4R antag cAMP: 9; Calb FLC: 0; MC4R barr conf: 6; MOR DOR agonist: 6

How did COc1ccc(N2CC(O)=C(c3nc(-c4ccccc4)cs3)C2=N)cc1 do in these assays?
Efflux pump mplx: 0; MC4R barr agon: 19*; H9c2 TAG inh: -16; GalR3 antagonist: -5; MC4R antag cAMP: 8; Calb FLC: 6; MC4R barr conf: 8; MOR DOR agonist: 4

How did COc1ccccc1-c1cc(NC=O)c2ncc(-c3ccc(F)cc3)n2c1 do in these assays?
MC4R barr agon: 18*; H9c2 TAG inh: -16; GalR3 antagonist: -8; MC4R antag cAMP: 14; MC4R barr conf: 18*; MOR DOR agonist: 4

How did Cc1ccc2nc(-c3cccc(NS(C)(=O)=O)c3)cc(-c3ccccc3)c2c1 do in these assays?
Efflux pump mplx: -1; MC4R barr agon: 11*; GalR3 antagonist: -1; MC4R antag cAMP: 0; Calb FLC: -1; MC4R barr conf: 7; MOR DOR agonist: 3

How did COc1cc(/C=N/NC(=S)Nc2cccc(C(=O)O)c2)cc(OC)c1OC do in these assays?
Efflux pump mplx: 0; MC4R barr agon: -1; GalR3 antagonist: -3; MC4R antag cAMP: -2; Calb FLC: 1

Results for COc1ccc(N2CC(O)=C(c3nc(-c4ccc(Br)cc4)cs3)C2=N)cc1 ?
Efflux pump mplx: 0; MC4R barr agon: 4; H9c2 TAG inh: -15; GalR3 antagonist: -6; MC4R antag cAMP: 7; Calb FLC: -4

Results for COc1ccc(N=c2oc3c(OC)cccc3cc2C(=O)NCc2ccco2)c(OC)c1 ?
Efflux pump mplx: 0; MC4R barr agon: 32*; MC4R antag cAMP: 17; Calb FLC: 12; MC4R barr conf: 13*; MOR DOR agonist: 25*

What do the screens show for `Cc1ccccc1-c1cnc(C(O)c2ccc(Cl)cc2)[nH]1` (stereo not given)?
MC4R barr agon: 0; H9c2 TAG inh: -26; GalR3 antagonist: -8; MC4R antag cAMP: 14

How did CCCCCCN1C=C/C(=C\C=C(C#N)C#N)c2ccccc21 do in these assays?
Efflux pump mplx: 0; MC4R barr agon: 11*; GalR3 antagonist: -4; MC4R antag cAMP: -1; Calb FLC: -27; MC4R barr conf: 12*; MOR DOR agonist: 13

How did Cc1nn(-c2ccccc2)nc1C(=O)Nc1ccc2[nH]ncc2c1 do in these assays?
Efflux pump mplx: 0; MC4R barr agon: 23*; GalR3 antagonist: -2; MC4R antag cAMP: 7; MC4R barr conf: 13*; MOR DOR agonist: 5

Results for CC(=O)COc1ccc2cc(-c3ccccc3)c(=O)oc2c1 ?
Efflux pump mplx: 0; MC4R barr agon: -1; H9c2 TAG inh: 9; GalR3 antagonist: -12; MC4R antag cAMP: 9; Calb FLC: 5

Results for C/C(=N\Nc1nncc2ccccc12)c1cccc(OC(F)F)c1 ?
Efflux pump mplx: 0; MC4R barr agon: 17*; GalR3 antagonist: -3; MC4R antag cAMP: 7; Calb FLC: 2; MC4R barr conf: 0; MOR DOR agonist: 6

What do the screens show for `Cc1oc(-c2ccc(Cl)cc2)nc1CS(=O)CC(=O)NCCCN1CCCC(C)C1` (stereo not given)?
Efflux pump mplx: 0; MC4R barr agon: -2; GalR3 antagonist: -6; MC4R antag cAMP: 3; Calb FLC: 6

How did O=C(CNC(=S)NC(=O)c1ccc(Br)o1)c1ccccc1 do in these assays?
Efflux pump mplx: 0; MC4R barr agon: 11*; GalR3 antagonist: -7; MC4R antag cAMP: 1; Calb FLC: 8; MC4R barr conf: 2; MOR DOR agonist: 6

Results for C=CCn1c(C(C)n2c(-c3cnccn3)nc3ccccc32)nc2ccccc21 (stereo not given) ?
GalR3 antagonist: -6

How did COC(=O)c1cc2c(c3c4ccccc4n(S(=O)(=O)c4ccccc4)c13)C(=O)N(C)C2 do in these assays?
GalR3 antagonist: -8

Results for C[C@@H]1ON(C)[C@H]2C[C@H]3c4[nH]c5cccc(-c6cccc(F)c6)c5c4CCN3C(=O)[C@@H]12 ?
GalR3 antagonist: -10

What do the screens show for `OC(CNCCC1C=Nc2ccccc21)Cn1c2ccc(Cl)cc2c2cc(Cl)ccc21` (stereo not given)?
Efflux pump mplx: 0; MC4R barr agon: 17*; GalR3 antagonist: -1; MC4R antag cAMP: -4; Calb FLC: 99*; MC4R barr conf: 5; MOR DOR agonist: 31*

What do the screens show for `CCCCC[C@@H](C)N1C[C@H](COCc2ccccc2)Oc2cc(N3CC[C@H](N(C)C)C3)ccc2S1(=O)=O`?
GalR3 antagonist: -7

How did COC1OC2COC(c3ccccc3)OC2C(O)C1NC(=O)c1ccccc1 (stereo not given) do in these assays?
MC4R barr agon: 1; H9c2 TAG inh: -2; GalR3 antagonist: -4; MC4R antag cAMP: -3

What do the screens show for `CSc1nc(N)nc(SCC(=O)c2ccc(C)cc2)c1C#N`?
Efflux pump mplx: 0; MC4R barr agon: 21*; GalR3 antagonist: -5; MC4R antag cAMP: -16; Calb FLC: -6; MC4R barr conf: 22*; MOR DOR agonist: 4

Results for CC(=O)Nc1cc(-c2ccc(N)cc2)cn2c(-c3cccc(C(F)(F)F)c3)cnc12 ?
MC4R barr agon: 11*; H9c2 TAG inh: 3; GalR3 antagonist: -6; MC4R antag cAMP: 17; MC4R barr conf: 12*; MOR DOR agonist: 3

How did Fc1ccc(-[n+]2nc(Nc3ccccc3)sc2-c2c3ccccc3cc3ccccc23)cc1 do in these assays?
Efflux pump mplx: 0; MC4R barr agon: 7; GalR3 antagonist: -7; MC4R antag cAMP: -6; Calb FLC: 17

Source: PubChem (several laboratories)
